Assay results: ChEMBL document CHEMBL5108054, “Targeting Acute Myelogenous Leukemia Using Potent Human Dihydroorotate Dehydrogenase Inhibitors Based on the 2-Hydroxypyrazolo[1,5-a]pyridine Scaffold: SAR of the Aryloxyaryl Moiety” (J Med Chem, 2022)
Calls of active or inactive are those of the source. The calls are words filed in the database; no cut-off is given here.

Experiments:
[1] = Metabolic stability in rat liver microsomes assessed as retention time of parent compound by HPLC-HRMS analysis; assay type: ADME, Microsome
Method in brief: (§1)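 Controls were heat-inactivated microsomes, no regenerating system, and drug-free blank. Samples were taken at 0, 15, 30, 60 and 120 min and quenched with cold acetonitrile. Analysis was by LC-HRMS (C18, water/acetonitrile gradient, ± ESI), with metabolites predicted by SyGMa.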

MV4-11 [2] = assay: Induction of apoptosis in human MV4-11 cells assessed as increase in pro-apoptotic activity at 0.1 uM; assay type: functional, cell-based
Method in brief: (§2)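 THP1 or MV4-11 cells (1 × 10^4/well) exposed to inhibitor at 0.1 or 1 μM, alone or with dipyridamole 1.0 μM and/or uridine 5 μM, for 3 days. Apoptosis was read as annexin V-FITC staining by flow cytometry. n = 3; ANOVA/Tukey.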

THP-1 [3] = assay: Antileukemic activity against human THP-1 cells xenografted in Balb/c mouse assessed as reduction in tumor weight at 20 mg/kg, ip; assay type: functional, organism-based
Jurkat = assay: Cytotoxicity against human Jurkat T cells assessed as reduction in cell viability at 1 to 100 uM measured after 3 days by propidium iodide staining based CFSE staining; assay type: functional; conditions: dose 1-100 µM; time 3 day
THP-1 [4] = assay: Antileukemic activity against human THP-1 cells xenografted in Balb/c mouse assessed as reduction in volume at 20 mg/kg, ip measured twice a week; assay type: functional, organism-based
THP-1 [5] = assay: Induction of apoptosis in human THP-1 cells assessed as increase in pro-apoptotic activity at 0.1 uM; assay type: functional, cell-based; method in brief: as §2
MV4-11 [6] = assay: Induction of apoptosis in human MV4-11 cells assessed as increase in pro-apoptotic activity at 1 uM; assay type: functional, cell-based
THP-1 [7] = assay: Induction of apoptosis in human THP-1 cells assessed as increase in pro-apoptotic activity at 1 uM; assay type: functional, cell-based
[8] = Metabolic stability in rat liver microsomes assessed as retention time of dihydroxyl derivative metabolite by HPLC-HRMS analysis; assay type: ADME, Microsome; method in brief: as §1
[9] = Metabolic stability in rat liver microsomes assessed as retention time of hydroxyl derivative metabolites by HPLC-HRMS analysis; assay type: ADME, Microsome; method in brief: as §1
[10] = Metabolic stability in rat liver microsomes assessed as retention time of hydrogenated dihydroxyl derivative metabolite by HPLC-HRMS analysis; assay type: ADME, Microsome; method in brief: as §1

Retention_time [1] [min] | Retention_time [8] [min] | Retention_time [9] [min] | Retention_time [10] [min] | SMILES | Activity (MV4-11 [2]) | Activity (THP-1 [3]) | CC30 (Jurkat) [µM] | Activity (THP-1 [4]) | Activity (THP-1 [5]) | Activity (MV4-11 [6]) | Activity (THP-1 [7])
17.33 |  |  |  | Cc1cc(NC(=O)c2c(O)nn3ccccc23)c(C(C)C)cc1Oc1ccccc1 | Active | Active | >100 | Active | Active |  | 
 |  |  |  | Cc1cc(Oc2ccccc2)c(C(C)C)cc1NC(=O)c1c(O)nn2ccccc12 |  |  | >100 |  |  | Active | Active
 | 10.59 | 13.41 | 14.14 | O=C(Nc1c(F)c(F)c(-c2ccccc2)c(F)c1F)c1c(O)nn2ccccc12 |  |  |  |  |  |  | 
